# Results as given in PubChem BioAssay AID463150 (The Scripps Research Institute Molecular Screening Center, 2010).
# The source made the active and inactive calls.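 How the source made its calls: active means LXR activation with EC50, the half-maximal effective concentration, of 10 µM or lower; inactive means the rest.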
# Target: Oxysterols receptor LXR-beta (Homo sapiens) (UniProt P55055)
# Test: dose-dependent LXR ligand-binding domain activation – cell-based, luminescence, powder sample, selectivity assay for RORA inverse agonist project, dose response (AID 463150)
# Details: HEK293T GAL4-LXR LBD luciferase reporter, 18-24 h
# How it was run: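 Schedule: 24 h bulk reverse transfection before replating, then 20 h compound exposure. Assay system: HEK293T with GAL4-LXR LBD fusion and UAS luciferase reporter. Technique: luciferase reporter luminescence. Compound dosing: 10-point series from nominal 10 µM. Control set: DMSO-treated cells as normalization reference for luminescence.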
# Oxysterols receptor LXR-beta (Homo sapiens), sequence (P55055 whole entry, looked up, the tested form may be a part): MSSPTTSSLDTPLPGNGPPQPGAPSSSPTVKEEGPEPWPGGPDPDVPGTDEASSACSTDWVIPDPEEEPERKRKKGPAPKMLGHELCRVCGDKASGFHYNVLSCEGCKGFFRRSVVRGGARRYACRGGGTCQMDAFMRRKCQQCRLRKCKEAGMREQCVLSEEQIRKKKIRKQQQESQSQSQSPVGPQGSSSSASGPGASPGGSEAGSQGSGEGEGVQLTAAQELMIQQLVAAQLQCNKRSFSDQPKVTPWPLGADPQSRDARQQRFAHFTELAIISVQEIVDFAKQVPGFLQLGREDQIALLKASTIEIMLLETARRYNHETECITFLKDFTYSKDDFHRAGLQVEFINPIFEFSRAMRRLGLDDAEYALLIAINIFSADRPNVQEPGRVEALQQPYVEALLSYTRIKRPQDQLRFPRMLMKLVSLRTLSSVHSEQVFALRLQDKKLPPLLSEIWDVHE
compound,measurement,value
O=S(=O)(Nc1ccc(C(O)(C(F)(F)F)C(F)(F)F)cc1)c1cccs1,EC50,> 10 µM (inactive)
